{"source": "PubChem BioAssay", "note": "Some of the results follow. Unmarked numbers belong to inactive results.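 Rule for the calls: active = mean percent activation of the reporter above a cutoff set as the average over tested compounds plus their standard deviation; inactive = the rest.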", "data": [{"target": "Oxysterols receptor LXR-beta (Homo sapiens) (UniProt P55055)", "sequence (P55055 whole entry, looked up, the tested form may be a part)": "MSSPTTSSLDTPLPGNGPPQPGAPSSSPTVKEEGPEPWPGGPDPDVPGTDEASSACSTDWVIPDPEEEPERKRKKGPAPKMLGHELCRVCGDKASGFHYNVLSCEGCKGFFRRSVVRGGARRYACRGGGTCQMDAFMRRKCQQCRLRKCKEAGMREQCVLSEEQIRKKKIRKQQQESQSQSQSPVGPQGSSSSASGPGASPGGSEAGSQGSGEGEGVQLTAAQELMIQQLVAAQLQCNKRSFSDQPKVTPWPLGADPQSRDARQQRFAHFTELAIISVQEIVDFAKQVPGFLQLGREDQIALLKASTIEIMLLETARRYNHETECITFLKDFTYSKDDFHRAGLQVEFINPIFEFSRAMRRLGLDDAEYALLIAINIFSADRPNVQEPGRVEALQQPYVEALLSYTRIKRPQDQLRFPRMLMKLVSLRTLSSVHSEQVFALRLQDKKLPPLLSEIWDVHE", "test": "nonspecific reporter activation via LXR – cell-based, luminescence, HEK293, H. contortus campaign, counter-screen for hcDAF-12 agonist project, confirmation (AID 743027)", "settings": "HEK293 Gal4-LXR tk-luc reporter, 24 h, at 6.8 µM, active compounds read high, normalized: DMSO 0%, positive control 100%", "how_it_was_run": "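System: HEK293 cells transfected with Gal4-LXR vector plus GAL4-driven tk-luciferase reporter / Replicates: triplicate wells per compound / Detection: luciferase luminescence read with One-Glo reagent / Read-out basis: % activation / Timing: 24 h compound exposure at 37 °C, 5% CO2 / Benchmarks: DMSO low control, positive-control high control / Compound dosing: 6.8 µM single dose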", "units": {"activation": "%"}, "values": [{"smiles": "C/C(=N/NC(=S)Nc1ccccc1)c1ccc2c(c1)OCO2", "activation": 0.01}, {"smiles": "N[C@@H](Cc1ccccc1)C(=O)N1CCC(C(=O)NCC(=O)Nc2ccc(F)cc2)CC1", "activation": -0.2}, {"smiles": "Cc1ccc(S(=O)(=O)Nc2nc3ccccc3nc2N2CCc3ccccc3C2)cc1", "activation": 0.14}, {"smiles": "Cc1nn(CCOc2ccccc2)c(=O)n1-c1ccccc1F", "activation": 0.49}, {"smiles": "CCc1ccc(-c2cc(C(=O)NN3CCN(C)CC3)c3ccccc3n2)cc1", "activation": -0.24}, {"smiles": "O=C(Cn1ccc([N+](=O)[O-])n1)NCc1cccs1", "activation": -0.27}, {"smiles": "Cc1cccc(Nc2nc(-c3ccccc3)cs2)n1", "activation": 1.85}, {"smiles": "c1ccc2sc(NN=C3CCCC3)nc2c1", "activation": 1.38}, {"smiles": "O=C(OCC(=O)c1c[nH]c2ccccc12)c1cccc(O)c1", "activation": 0.27}, {"smiles": "O=C(COc1cccc(Cl)c1)NCc1ccccc1", "activation": -0.12}, {"smiles": "NNc1nc2c(Cl)cccc2s1", "activation": -0.01}, {"smiles": "Cc1cc(O)c(C(=O)/C=C/c2c(F)c(F)c(F)c(F)c2F)c(=O)o1", "activation": -0.23}, {"smiles": "Cc1ccc(-c2nc3ccccc3[nH]2)cc1N", "activation": 2.07}]}]}
